ChEMBL document CHEMBL3352277, “Click approach to the discovery of 1,2,3-triazolylsalicylamides as potent Aurora kinase inhibitors” (Bioorg Med Chem, 2014)
Active and inactive are the calls of the source. The calls are words filed in the database; no cut-off is given here.

Key:
Aurora kinase B [1] = target: T1, Aurora kinase B (Homo sapiens, UniProt Q96GD4); assay: Inhibition of Aurora B (unknown origin) at 10 uM using [33P]-ATP and 10 uM ATP after 2 hrs
[2] = target: T2, Aurora kinase A (Homo sapiens) (UniProt O14965); assay: Inhibition of Aurora A (unknown origin) at 10 uM using [33P]-ATP and 10 uM ATP after 2 hrs
T2 sequence (whole entry): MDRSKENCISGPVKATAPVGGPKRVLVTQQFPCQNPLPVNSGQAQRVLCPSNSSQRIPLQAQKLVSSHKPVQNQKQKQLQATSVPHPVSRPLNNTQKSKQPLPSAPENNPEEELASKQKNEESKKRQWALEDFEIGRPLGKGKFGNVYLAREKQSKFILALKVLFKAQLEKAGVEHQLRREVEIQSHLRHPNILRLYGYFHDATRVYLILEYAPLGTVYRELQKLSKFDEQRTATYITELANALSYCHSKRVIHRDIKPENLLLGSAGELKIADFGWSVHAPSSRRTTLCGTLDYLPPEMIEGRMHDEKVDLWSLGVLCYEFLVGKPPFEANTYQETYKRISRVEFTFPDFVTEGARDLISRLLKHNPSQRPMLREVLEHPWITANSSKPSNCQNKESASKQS

Aurora kinase B [3] = target: T1, Aurora kinase B; assay: Inhibition of Aurora B (unknown origin) using [33P]-ATP and 10 uM ATP after 2 hrs
Aurora kinase A = target: T3, Aurora kinase A (Homo sapiens, UniProt O14965); assay: Inhibition of Aurora A (unknown origin) using [33P]-ATP and 10 uM ATP after 2 hrs
T3 sequence (O14965 whole entry): T2 sequence (whole entry)

[4] = tested on: Epidermal growth factor receptor (Homo sapiens), P00533 [L858R]; assay: Inhibition of EGFR L858R mutant (unknown origin) at 10 uM; type: protein assay
Outline: (§1)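 Single 10 µM concentration against a 40-kinase panel on the radiometric HotSpot platform. Kinase and substrate were added before ³³P-ATP started the reaction, which ran 2 h at room temperature.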

[5] = target: Serine/threonine-protein kinase pim-1 (Homo sapiens) (UniProt P11309); assay: Inhibition of […] (unknown origin) at 10 uM; outline: as §1
[6] = target: T2, Aurora kinase A (Homo sapiens); assay: Inhibition of Aurora A (unknown origin) at 10 uM
[7] = target: Glycogen synthase kinase-3 beta (Homo sapiens) (UniProt P49841); assay: Inhibition of GSK3beta (unknown origin) at 10 uM; outline: as §1
Glycogen synthase kinase-3 beta (Homo sapiens), sequence (P49841 whole entry, looked up): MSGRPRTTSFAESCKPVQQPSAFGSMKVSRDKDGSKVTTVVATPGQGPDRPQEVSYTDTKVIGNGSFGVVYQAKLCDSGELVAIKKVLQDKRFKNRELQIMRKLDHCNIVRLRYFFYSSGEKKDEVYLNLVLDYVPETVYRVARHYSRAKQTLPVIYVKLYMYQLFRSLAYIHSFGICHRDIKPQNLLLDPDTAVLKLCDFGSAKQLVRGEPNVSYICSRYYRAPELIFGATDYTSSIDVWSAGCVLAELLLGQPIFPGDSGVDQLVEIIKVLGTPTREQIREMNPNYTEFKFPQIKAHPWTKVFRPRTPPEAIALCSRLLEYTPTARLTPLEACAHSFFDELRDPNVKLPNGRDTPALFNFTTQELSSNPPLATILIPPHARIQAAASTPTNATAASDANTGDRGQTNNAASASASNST

T1 sequence (Q96GD4 whole entry): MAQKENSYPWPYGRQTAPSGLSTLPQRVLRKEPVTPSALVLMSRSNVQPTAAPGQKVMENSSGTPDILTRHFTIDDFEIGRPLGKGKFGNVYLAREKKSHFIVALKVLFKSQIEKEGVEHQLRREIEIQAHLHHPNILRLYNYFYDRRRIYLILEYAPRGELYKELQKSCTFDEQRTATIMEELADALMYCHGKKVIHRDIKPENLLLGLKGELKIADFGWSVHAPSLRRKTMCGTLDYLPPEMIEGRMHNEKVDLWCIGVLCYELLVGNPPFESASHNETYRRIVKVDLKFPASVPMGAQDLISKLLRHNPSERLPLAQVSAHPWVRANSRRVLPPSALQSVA
Serine/threonine-protein kinase pim-1 (Homo sapiens), sequence (P11309 whole entry, looked up): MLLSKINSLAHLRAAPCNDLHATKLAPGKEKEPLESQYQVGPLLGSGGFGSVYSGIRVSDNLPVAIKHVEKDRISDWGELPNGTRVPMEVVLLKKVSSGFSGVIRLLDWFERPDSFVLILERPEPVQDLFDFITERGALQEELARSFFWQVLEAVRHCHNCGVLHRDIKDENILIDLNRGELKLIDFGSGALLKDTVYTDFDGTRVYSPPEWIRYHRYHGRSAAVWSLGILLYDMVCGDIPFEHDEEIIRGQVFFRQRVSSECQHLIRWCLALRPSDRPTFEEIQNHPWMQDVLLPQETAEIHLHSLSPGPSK
Epidermal growth factor receptor (Homo sapiens), P00533 [L858R], sequence (P00533 whole entry L858R): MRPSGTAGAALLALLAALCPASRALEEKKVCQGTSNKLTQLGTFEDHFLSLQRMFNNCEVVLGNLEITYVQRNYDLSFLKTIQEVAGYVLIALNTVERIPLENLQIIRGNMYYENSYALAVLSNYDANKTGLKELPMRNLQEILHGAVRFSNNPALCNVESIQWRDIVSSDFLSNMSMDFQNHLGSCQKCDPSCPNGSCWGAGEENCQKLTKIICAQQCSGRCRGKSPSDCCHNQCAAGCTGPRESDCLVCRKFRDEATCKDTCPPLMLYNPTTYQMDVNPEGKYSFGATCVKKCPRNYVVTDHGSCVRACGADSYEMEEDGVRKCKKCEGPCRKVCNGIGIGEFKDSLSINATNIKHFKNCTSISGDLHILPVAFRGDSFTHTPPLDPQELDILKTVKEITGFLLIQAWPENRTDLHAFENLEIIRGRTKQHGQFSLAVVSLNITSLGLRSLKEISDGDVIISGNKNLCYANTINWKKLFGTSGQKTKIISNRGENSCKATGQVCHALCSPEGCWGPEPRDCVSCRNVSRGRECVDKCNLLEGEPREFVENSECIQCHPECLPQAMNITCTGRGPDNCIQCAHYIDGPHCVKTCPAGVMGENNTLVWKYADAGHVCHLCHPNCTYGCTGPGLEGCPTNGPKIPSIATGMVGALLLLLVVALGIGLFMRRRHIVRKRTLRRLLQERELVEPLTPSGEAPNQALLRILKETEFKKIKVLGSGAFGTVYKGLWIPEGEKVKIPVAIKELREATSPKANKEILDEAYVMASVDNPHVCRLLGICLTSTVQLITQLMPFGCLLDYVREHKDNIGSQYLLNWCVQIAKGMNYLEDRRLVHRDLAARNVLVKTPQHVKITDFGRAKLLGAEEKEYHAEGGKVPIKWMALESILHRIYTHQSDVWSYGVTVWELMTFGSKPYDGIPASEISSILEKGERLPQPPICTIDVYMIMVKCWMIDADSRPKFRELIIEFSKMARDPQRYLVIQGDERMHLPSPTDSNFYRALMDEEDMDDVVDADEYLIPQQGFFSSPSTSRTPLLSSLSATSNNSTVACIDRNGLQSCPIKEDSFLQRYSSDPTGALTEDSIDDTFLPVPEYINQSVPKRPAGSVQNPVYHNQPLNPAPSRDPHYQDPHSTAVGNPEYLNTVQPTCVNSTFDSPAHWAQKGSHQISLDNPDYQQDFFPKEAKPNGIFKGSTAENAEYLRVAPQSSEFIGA

inhibition (Aurora kinase B [1]) [%] | inhibition [2] [%] | IC50 (Aurora kinase B [3]) [nM] | IC50 (Aurora kinase A) [nM] | inhibition [4] | inhibition [5] | inhibition [6] [%] | inhibition [7] | SMILES
50.3 | 83.3 |  |  |  |  |  |  | COc1cccc(NC(=O)c2cc(-n3cc(-c4cc(OC)cc(OC)c4)nn3)ccc2O)c1
57.3 | 90.5 | 63200 | 1820 |  |  |  |  | COC(=O)c1cccc(-c2cn(-c3ccc(O)c(C(=O)Nc4cccc(C(F)(F)F)c4)c3)nn2)c1
 |  |  |  | Active | Active | 74.5 | Active | COc1cc(OC)cc(-c2cn(-c3ccc(O)c(C(=O)Nc4cccc(C(F)(F)F)c4)c3)nn2)c1
71.3 | 90.2 | 3580 | 370 |  |  |  |  | COC(=O)c1cccc(NC(=O)c2cc(-n3cc(-c4cc(OC)cc(OC)c4)nn3)ccc2O)c1
